Source: ChEMBL document CHEMBL3232832, “Derivatives of dibenzothiophene for positron emission tomography imaging of α7-nicotinic acetylcholine receptors” (J Med Chem, 2013)

Tests used:
Format in all cases: ADME, organism-based
Details in all cases: in vivo, 1.5 h; call rule not given here
[1] = test system: Cortex; assay: Drug uptake in CD-1 mouse cortex at 70 uCi, iv administered 10 mins post naltrindole challenge measured after 90 mins
Procedure, shortened: (§1)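 Male CD-1 mice, n=3. Drug at 2 mg/kg s.c. in saline:DMSO 5:1, with vehicle controls. [18F] radiotracer (70 µCi, SA ~14000 mCi/µmol) given i.v. 10 min later. Regions harvested 90 min after tracer, gamma counted, expressed as %ID/g. Compared by single-factor ANOVA.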

[2] = test system: Cerebellum; assay: Drug uptake in CD-1 mouse cerebellum at 70 uCi, iv administered 10 mins post naltrindole challenge measured after 90 mins; procedure, shortened: as §1
[3] = test system: Hippocampus; assay: Drug uptake in CD-1 mouse hippocampus at 70 uCi, iv after 90 mins in presence of cytisine
Procedure, shortened: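 Male CD-1 mice, n=3. […] [18F] radiotracer (70 µCi, SA ~14000 mCi/µmol) given i.v. 5 min later. Regions harvested at 90 min, gamma counted, expressed as %ID/g.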

[4] = Drug uptake in CD-1 mouse superior and inferior colliculus at 70 uCi, iv administered 10 mins post spiperone challenge measured after 90 mins
Procedure, shortened: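 Male CD-1 mice (25–30 g). […] Brains removed 90 min later and dissected on ice. Regions weighed and gamma-counted against injectate standards. Result as %ID/g, mean ± SD, n=3; ANOVA versus controls.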

O=S1(=O)c2cc(N3CCN4CCC3CC4)ccc2-c2cccc([18F])c21
Drug uptake [1]: Active | Drug uptake [2]: Active | Drug uptake [3]: Not Active | Drug uptake [4]: Active
